Measurements taken from ChEMBL document CHEMBL4689842, “EUbOPEN Chemogenomics Library wave 1” (2021).

System: HEK-293T
Assay: Multiplex assay against HEK293T;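 on Population Tubulin-Different-Phenotype (%): share of the cells with healthy nuclei that show this phenotype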
Assay type: toxicity, cell-based
Conditions: human
Outline: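 At seeding, live cells were stained with Hoechst33342, BioTracker Green Microtubule Cytoskeleton Dye, MitoTracker Red and Annexin V Alexa Fluor 680. After compound addition they were imaged on a CQ1 microscope at 37°C and 5% CO2, and CellPathfinder machine-learning gating sorted them into Hoechst high-intensity objects or normal cells, with normal cells further split into healthy, pyknosed or fragmented nuclei and pyknosed cells into mitotic or apoptotic. Tubulin, mitochondrial-mass and membrane-permeability phenotypes are given as per cents of cells with healthy nuclei.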

[1] = 12 h, 0 µM, compound concentration 0 uM, replicate 1
[2] = 12 h, 0 µM, compound concentration 0 uM, replicate 2
[3] = 12 h, 1 µM, compound concentration 1 uM, replicate 1
[4] = 12 h, 1 µM, compound concentration 1 uM, replicate 2
[5] = 24 h, 0 µM, compound concentration 0 uM, replicate 1
[6] = 24 h, 0 µM, compound concentration 0 uM, replicate 2
[7] = 24 h, 1 µM, compound concentration 1 uM, replicate 1
[8] = 24 h, 1 µM, compound concentration 1 uM, replicate 2

CCNc1cc(N[C@H]2CC[C@H](O)CC2)nc(Nc2ccc3c(ccn3Cc3ccccc3)c2)n1
Population Apoptotic (%) [1]: 42%
Population Fragmented Nuclei (%) [1]: 21%
Population Healthy Nuclei (%) [1]: 10%
Population Hoechst High Intensity Objects (%) [1]: 21%
Population Membrane Permeable-Phenotype (%) [1]: 16%
Population Mitochondria Different-Phenotype (%) [1]: 41%
Population Mitotic Cells (%) [1]: 57%
Population Normal (%) [1]: 78%
Population Pyknosed Nuclei (%) [1]: 67%
Population Tubulin-Different-Phenotype (%) [1]: 50%
Total Cell Count [1]: 667
Population Apoptotic (%) [2]: 29%
Population Fragmented Nuclei (%) [2]: 3%
Population Healthy Nuclei (%) [2]: 38%
Population Hoechst High Intensity Objects (%) [2]: 6%
Population Membrane Permeable-Phenotype (%) [2]: 1%
Population Mitochondria Different-Phenotype (%) [2]: 83%
Population Mitotic Cells (%) [2]: 70%
Population Normal (%) [2]: 93%
Population Pyknosed Nuclei (%) [2]: 58%
Population Tubulin-Different-Phenotype (%) [2]: 97%
Total Cell Count [2]: 1155
Population Apoptotic (%) [3]: 23%
Population Fragmented Nuclei (%) [3]: 12%
Population Healthy Nuclei (%) [3]: 54%
Population Hoechst High Intensity Objects (%) [3]: 10%
Population Mitochondria Different-Phenotype (%) [3]: 27%
Population Mitotic Cells (%) [3]: 76%
Population Normal (%) [3]: 89%
Population Pyknosed Nuclei (%) [3]: 32%
Population Tubulin-Different-Phenotype (%) [3]: 46%
Total Cell Count [3]: 618
Population Apoptotic (%) [4]: 7%
Population Fragmented Nuclei (%) [4]: 3%
Population Healthy Nuclei (%) [4]: 85%
Population Hoechst High Intensity Objects (%) [4]: 2%
Population Membrane Permeable-Phenotype (%) [4]: 10%
Population Mitochondria Different-Phenotype (%) [4]: 33%
Population Mitotic Cells (%) [4]: 92%
Population Normal (%) [4]: 97%
Population Pyknosed Nuclei (%) [4]: 11%
Population Tubulin-Different-Phenotype (%) [4]: 80%
Total Cell Count [4]: 1484
Population Apoptotic (%) [5]: 59%
Population Fragmented Nuclei (%) [5]: 26%
Population Healthy Nuclei (%) [5]: 10%
Population Hoechst High Intensity Objects (%) [5]: 19%
Population Membrane Permeable-Phenotype (%) [5]: 5%
Population Mitochondria Different-Phenotype (%) [5]: 51%
Population Mitotic Cells (%) [5]: 40%
Population Normal (%) [5]: 80%
Population Pyknosed Nuclei (%) [5]: 63%
Population Tubulin-Different-Phenotype (%) [5]: 53%
Total Cell Count [5]: 694
Population Apoptotic (%) [6]: 37%
Population Fragmented Nuclei (%) [6]: 2%
Population Healthy Nuclei (%) [6]: 30%
Population Hoechst High Intensity Objects (%) [6]: 8%
Population Membrane Permeable-Phenotype (%) [6]: 2%
Population Mitochondria Different-Phenotype (%) [6]: 91%
Population Mitotic Cells (%) [6]: 62%
Population Normal (%) [6]: 91%
Population Pyknosed Nuclei (%) [6]: 66%
Population Tubulin-Different-Phenotype (%) [6]: 96%
Total Cell Count [6]: 1176
Population Apoptotic (%) [7]: 20%
Population Fragmented Nuclei (%) [7]: 9%
Population Healthy Nuclei (%) [7]: 76%
Population Hoechst High Intensity Objects (%) [7]: 7%
Population Membrane Permeable-Phenotype (%) [7]: 8%
Population Mitochondria Different-Phenotype (%) [7]: 18%
Population Mitotic Cells (%) [7]: 79%
Population Normal (%) [7]: 92%
Population Pyknosed Nuclei (%) [7]: 13%
Population Tubulin-Different-Phenotype (%) [7]: 54%
Total Cell Count [7]: 703
Population Apoptotic (%) [8]: 9%
Population Fragmented Nuclei (%) [8]: 11%
Population Healthy Nuclei (%) [8]: 83%
Population Hoechst High Intensity Objects (%) [8]: 2%
Population Membrane Permeable-Phenotype (%) [8]: 12%
Population Mitochondria Different-Phenotype (%) [8]: 14%
Population Mitotic Cells (%) [8]: 90%
Population Normal (%) [8]: 97%
Population Pyknosed Nuclei (%) [8]: 4%
Population Tubulin-Different-Phenotype (%) [8]: 75%
Total Cell Count [8]: 2335
